Publication PMC5384886 (International Journal for Parasitology: Drugs and Drug …, 2017)
Read-outs that look alike come from different tables or passages of the source.

Tests used:
[1] = tested on: Pf3D7 (chloroquine-sensitive) strain; test: In vitro P. falciparum whole cell assay; assay type: cell-based; conditions: Plasmodium falciparum, 72 h, read-out: Pf3D7 IC50
Summary of the method: (§1)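 Parasites synchronised to 95% ring stage with 5% sorbitol. Stocks: chloroquine in water, test compounds and dihydroartemisinin in DMSO, diluted in incomplete 1640 medium. Ring-stage cultures (1% parasitaemia, 2% haematocrit) exposed to serial dilutions for 72 h at 37 °C. Growth read by SYBR Green I fluorescence. IC50 from a sigmoidal growth fit.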

[2] = tested on: PfDd2 (chloroquine-resistant) strain; test: In vitro P. falciparum whole cell assay; assay type: cell-based; conditions: Plasmodium falciparum, 72 h, read-out: PfDd2 IC50
Summary of the method: as §1

adult S. japonicum = test: In vitro assay for drug effect on adult S. japonicum; assay type: cell-based, Schistosoma japonicum; conditions: 72 h
Summary of the method: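 Adult worms taken from infected mice 34–38 days post-infection, perfused with ice-cold heparinised HBSS, rinsed three times. Kept in RPMI 1640 with 10% calf serum, penicillin, streptomycin and amphotericin B. Four worm pairs per well, 2 h preincubation at 37 °C, 5% CO2, then compound at final 10 or 5 μg/mL; DMSO control. Scored at 24, 48, 72 h; death = no sucker/body movement for 2 min.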

[3] = tested on: juvenile S. japonicum (schistosomula); test: In vitro assay for drug effect on juvenile S. japonicum; assay type: cell-based, Schistosoma japonicum; conditions: 10 μg/mL
Summary of the method: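 Cercariae mechanically transformed to schistosomula and kept in RPMI 1640 with 5% FBS, 100 IU/mL penicillin and 100 μg/mL streptomycin at 37 °C, 5% CO2. 50 schistosomula/well exposed to compound at final 10 μg/mL for 72 h, in duplicate, with DMSO negative control. Activity, survival time, mortality and morphology scored microscopically at 12, 24, 48 and 72 h.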

β-hematin formation = test: Inhibition assay of β-hematin formation; assay type: biochemical; conditions: for β-Hematin % Inhibition: at a concentration of 100 μM; for IC50: read-out: β-Hematin IC50
Summary of the method: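 NP-40 detergent-mediated β-hematin assay. Compound in DMSO plus NP-40 and water. Hematin was dissolved in DMSO (25 mM stock) and suspended in acetate buffer (pH 4.8; final 0.5 M). Incubated 4 h at 37 °C. Controls: DMSO (negative), chloroquine and amodiaquine (100 μM final). Pyridine-ferrichrome read-out: 5% v/v final pyridine, HEPES pH 7.4, extra acetone, 405 nm. % inhibition at 100 μM; IC50 from concentration series; triplicate, repeated twice.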

[4] = Cytotoxicity assay on WI38 cells; assay type: cell-based, human; conditions: human, WI38 cells (human embryonic lung fibroblasts)
Summary of the method: (§2)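 WI38 cells harvested at log phase and seeded at 10 000/well in DMEM or MEM with 10% FBS and 1% penicillin-streptomycin. After 12 h adherence at 37 °C, 5% CO2, 2-fold dilutions (final 50 to 1.57 μM) were added in triplicate for 2 days. MTT read-out: 4 h, DMSO solubilisation, 490 nm. CC50 is the mean of two independent experiments. SI = CC50/IC50 for each Pf strain.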

[5] = tested on: human embryonic lung fibroblast WI38; test: Cytotoxicity assay on WI38 cells; assay type: cell-based; conditions: for SI CC50/IC50 (Pf3D7): CC50 WI38 / IC50 Pf3D7; for SI CC50/IC50 (PfDd2): CC50 WI38 / IC50 PfDd2
Summary of the method: as §2

SMILES	IC50 [1] [nM]	IC50 [2] [nM]	Adult S. japonicum worm-killing (adult S. japonicum; 5 μg/mL)	Adult S. japonicum worm-killing (adult S. japonicum; 10 μg/mL)	Juvenile S. japonicum worm-killing [3]	β-Hematin % Inhibition (β-hematin formation) [%]	IC50 (β-hematin formation) [nM]	CC50 at 2 days [4] [nM]	SI CC50/IC50 (Pf3D7) [5]	SI CC50/IC50 (PfDd2) [5]	IC50 (β-hematin formation; listed as chloroquine) [nM]
CCCCNC[C@@H](O)Cn1c2ccc(Cl)cc2c2cc(Cl)ccc21 [(R)-7, (R)-1-(butylamino)-3-(3,6-dichloro-9H-carbazol-9-yl)propan-2-ol]	344 ± 54	172 ± 32	+	+	+	75.13	119000 ± 7140	7690	22	45	
O=C(C1CCCCC1)N1CC(=O)N2CCc3ccccc3C2C1 (stereo not drawn) [Praziquantel, reference compound]			+	+							
OC(CN1CCCCC1)Cn1c2ccc(Cl)cc2c2cc(Cl)ccc21 (stereo not drawn) [Compound 4, 1-(3,6-Dichloro-9H-carbazol-9-yl)-3-(piperidin-1-yl)propan-2-ol]				+							
C[C@H]1[C@@H](O)O[C@@H]2O[C@@]3(C)CC[C@H]4[C@H](C)CC[C@@H]1[C@@]24OO3 [Dihydroartemisinin, reference compound]		5 ± 0.2									
CCCCCCCNCC(O)Cn1c2ccc(Cl)cc2c2cc(Cl)ccc21 (stereo not drawn) [Compound 10, 1-(3,6-Dichloro-9H-carbazol-9-yl)-3-(heptylamino)propan-2-ol]	179 ± 44	54 ± 10	±	+	+	74.74	91600 ± 4670	5140	28	95	
CCN(CC)CCCC(C)Nc1ccnc2cc(Cl)ccc12 (stereo not drawn) [Chloroquine, reference compound]	15 ± 8	231 ± 24				97.8	61000 ± 5550				61000
OC(CN1CCOCC1)Cn1c2ccc(Cl)cc2c2cc(Cl)ccc21 (stereo not drawn) [Compound 5, 1-(3,6-Dichloro-9H-carbazol-9-yl)-3-morpholinopropan-2-ol]	1290 ± 329					0					
CCCCNC[C@H](O)Cn1c2ccc(Cl)cc2c2cc(Cl)ccc21 [(S)-7, (S)-1-(butylamino)-3-(3,6-dichloro-9H-carbazol-9-yl)propan-2-ol]	378 ± 91	112 ± 30	+	+	+	80.09	106000 ± 8420	9340	24	83	
CCCCCCCCNCC(O)Cn1c2ccc(Cl)cc2c2cc(Cl)ccc21 (stereo not drawn) [Compound 11, 1-(3,6-Dichloro-9H-carbazol-9-yl)-3-(octylamino)propan-2-ol]	132 ± 59	54 ± 6	±	+	+	50.59	65400 ± 4900	3770	29	70	
OC(CN1CCCC1)Cn1c2ccc(Cl)cc2c2cc(Cl)ccc21 (stereo not drawn) [Compound 3, 1-(3,6-Dichloro-9H-carbazol-9-yl)-3-(pyrrolidin-1-yl)propan-2-ol]	2670 ± 870			+		10.76					
CCCCCCNCC(O)Cn1c2ccc(Cl)cc2c2cc(Cl)ccc21 (stereo not drawn) [Compound 9, 1-(3,6-Dichloro-9H-carbazol-9-yl)-3-(hexylamino)propan-2-ol]	274 ± 63	47 ± 10	±	+	+	81.85	55000 ± 5870	5920	22	126	
CCN(CC)Cc1cc(Nc2ccnc3cc(Cl)ccc23)ccc1O [Amodiaquine, reference compound]						100	15900 ± 1290				
